≈ marks a conversion by molar mass, not a printed value. Calls of active or inactive are those of the source. No cut-off for these calls is given here.
Legend:
[1] = Inhibition of Mycobacterium smegmatis TMC 607 ATP synthase incubated for 10 mins prior to NADH addition measured after 1 hr by luminescence assay; design: species or system Mycolicibacterium smegmatis; settings: read-out: IC50
[2] = test system: Mycobacterium tuberculosis; assay: Antimycobacterial activity against Mycobacterium tuberculosis H37Rv after 4 weeks by agar dilution assay; assay type: functional
Procedure, shortened: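 Agar dilution method. DMSO stocks (5 mg/mL) were serially diluted in DMSO, and 0.1 mL of each was mixed into 1.9 mL Middlebrook 7H10 agar with OADC and set as slants. Each tube received about 10^5 bacilli from a 3-week Lowenstein–Jensen culture suspended in saline with 0.05% Tween-80. Tubes were incubated at 37 °C for 4 weeks. MIC was the lowest concentration with no visible growth.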

[3] = Cytotoxicity against African green monkey Vero cells after 72 hrs yb resazurin assay; assay type: cell-based; settings: chlorocebus sabaeus
Procedure, shortened: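 Vero cells were seeded overnight in RPMI with 10% heat-inactivated FBS at 37 °C, 5% CO2. Cells were exposed in triplicate to concentrations from 100 to 1.56 µg/mL for 72 h. Resazurin (0.1%) was then added for 4–5 h, and fluorescence was read at ex 530/em 590 nm. CC50 was derived from the fluorescence plot.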

[4] = Selectivity index, ratio of CC50 for African green monkey Vero cells to MIC100 for Mycobacterium tuberculosis H37Rv; assay type: toxicity, cell-based; settings: read-out: Selectivity Index
Procedure, shortened: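 Selectivity index is CC50 from the Vero resazurin assay divided by the agar-dilution MIC against H37Rv.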

[5] = test system: Mycobacterium tuberculosis H37Rv; assay: Inhibition of Mycobacterium tuberculosis H37Rv ATP synthase assessed as reduction in total ATP content at 50 ug/ml after 18 hrs by bead-vortexing settling method
Procedure, shortened: (§1)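 H37Rv was declumped by bead-vortexing and settling, adjusted to McFarland 1, then diluted 100-fold. Portions of 1 mL in tubes with 0.5 mm glass beads were exposed to compound for 18 h at 37 °C. Samples were heated 8–10 min, chilled on ice, and bead-beater lysed. Cleared lysate ATP was measured by luciferase assay.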

[6] = test system: Mycobacterium tuberculosis H37Rv; assay: Inhibition of Mycobacterium tuberculosis H37Rv ATP synthase assessed as reduction in total ATP content at 12.5 ug/ml after 18 hrs by bead-vortexing settling method; procedure, shortened: as §1
[7] = Inhibition of Swiss mouse liver ATP synthase after 1 hr
Procedure, shortened: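 Liver mitochondria came from an overnight-fasted adult Swiss mouse, isolated by differential centrifugation in sucrose/Tris-MOPS/EGTA buffer pH 7.4 and assayed the same day. Mitochondria (100 µg) were stirred at room temperature with 100 µM compound in Tris/HCl, sucrose, 5 mM MgCl2 and 100 µM diadenosine pentaphosphate, pH 7.4. The reaction was started with 1 mM ADP, 20 mM Pi and 50 mM succinate, stopped after 1 h with EDTA-TCA, and ATP was read by luciferase.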

[8] = Selectivity ratio of IC50 for Mycobacterium smegmatis TMC 607 ATP synthase to IC50 for Swiss mouse liver ATP synthase
[9] = test system: Mycobacterium tuberculosis; assay: Bactericidal activity against non-replicating Mycobacterium tuberculosis H37Rv Wayne model under hypoxic/oxygen depleted conditions assessed as log reduction after 4 days by serial dilution assay; assay type: functional
Procedure, shortened: (§2)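 Wayne hypoxia model. A mid-log 7H9 culture was diluted to about 10^5 cfu/mL, and 10 mL was sealed in 20 mL headspace vials. Vials were stirred slowly at 37 °C for 20–22 days, until methylene blue indicator (1.5 µg/mL) decolorized. Drug was then injected through the septum, and vials were incubated 4 more days at 37 °C. Tests were run in duplicate, with CFU counted on 7H10 agar plates.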

[10] = test system: Mycobacterium tuberculosis; assay: Bactericidal activity against non-replicating Mycobacterium tuberculosis H37Rv Wayne model under hypoxic/oxygen depleted conditions assessed as log reduction at 100 ug/ml after 4 days by serial dilution assay; assay type: functional; procedure, shortened: as §2
[11] = test system: Mycobacterium tuberculosis; assay: Bactericidal activity against non-replicating Mycobacterium tuberculosis H37Rv Wayne model under hypoxic/oxygen depleted conditions assessed as log reduction at 10 ug/ml after 4 days by serial dilution assay; assay type: functional; procedure, shortened: as §2
Escherichia coli = assay: Antibacterial activity against Escherichia coli ATCC 9637 at 50 ug/ml; assay type: functional, organism-based
Staphylococcus aureus = assay: Antibacterial activity against Staphylococcus aureus ATCC 25923 at 50 ug/ml; assay type: functional, organism-based
Klebsiella pneumoniae = assay: Antibacterial activity against Klebsiella pneumoniae ATCC 27736 at 50 ug/ml; assay type: functional, organism-based
Pseudomonas aeruginosa = assay: Antibacterial activity against Pseudomonas aeruginosa ATCC BAA-427 at 50 ug/ml; assay type: functional, organism-based
Candida albicans = assay: Antifungal activity against Candida albicans at 50 ug/ml; assay type: functional, organism-based
Cryptococcus neoformans = assay: Antifungal activity against Cryptococcus neoformans at 50 ug/ml; assay type: functional, organism-based
Sporothrix schenckii = assay: Antifungal activity against Sporothrix schenckii at 50 ug/ml; assay type: functional, organism-based
[12] = test system: Trichophyton mentagrophytes; assay: Antifungal activity against Trichophyton mentagrophytes at 50 ug/ml; assay type: functional, organism-based
Aspergillus fumigatus = assay: Antifungal activity against Aspergillus fumigatus at 50 ug/ml; assay type: functional, organism-based
Candida parapsilosis = assay: Antifungal activity against Candida parapsilosis ATCC 22019 at 50 ug/ml; assay type: functional, organism-based
[13] = Cmax in Sprague-Dawley rat at 10 mg/kg, po; assay type: ADME, organism-based; design: dose 10 mg/kg, route oral; settings: in vivo
Procedure, shortened: (§3)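 Male Sprague–Dawley rats (250 ± 25 g) each received a single oral dose of 10 mg/kg or an intravenous dose of 1 mg/kg. Plasma concentration–time profiles were obtained with three rats per time point. Parameters were calculated with a two-compartmental model, and values are averages of three rats. Cmax is given as mean ± SEM.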

[14] = Tmax in Sprague-Dawley rat at 10 mg/kg, po; assay type: ADME, organism-based; design: dose 10 mg/kg, route oral; settings: in vivo; procedure, shortened: as §3
Rattus norvegicus [15] = assay: AUC in Sprague-Dawley rat at 10 mg/kg, po; assay type: ADME, organism-based, Plasma; design: dose 10 mg/kg, route oral; settings: in vivo; procedure, shortened: as §3
[16] = Elimination half life in Sprague-Dawley rat at 10 mg/kg, po; assay type: ADME, organism-based; design: dose 10 mg/kg, route oral; settings: in vivo, read-out: beta t1/2 (converted); procedure, shortened: as §3
Rattus norvegicus [17] = assay: Volume of distribution at steady state in Sprague-Dawley rat at 10 mg/kg, po; assay type: ADME, organism-based; design: dose 10 mg/kg, route oral; settings: in vivo; procedure, shortened: as §3
Rattus norvegicus [18] = assay: Clearance in Sprague-Dawley rat at 10 mg/kg, po; assay type: ADME, organism-based; design: dose 10 mg/kg, route oral; settings: in vivo; procedure, shortened: as §3
[19] = Oral bioavailability in Sprague-Dawley rat at 10 mg/kg; assay type: ADME, organism-based; settings: in vivo; procedure, shortened: as §3
[20] = Cmax in Sprague-Dawley rat at 1 mg/kg, iv; assay type: ADME, organism-based; design: dose 1 mg/kg, route intravenous; settings: in vivo; procedure, shortened: as §3
[21] = Tmax in Sprague-Dawley rat at 1 mg/kg, iv; assay type: ADME, organism-based; design: dose 1 mg/kg, route intravenous; settings: in vivo; procedure, shortened: as §3
[22] = AUC in Sprague-Dawley rat at 1 mg/kg, iv; assay type: ADME, organism-based; design: dose 1 mg/kg, route intravenous; settings: plasma; procedure, shortened: as §3
[23] = Elimination half life in Sprague-Dawley rat at 1 mg/kg, iv; assay type: ADME, organism-based; design: dose 1 mg/kg, route intravenous; settings: in vivo, read-out: beta t1/2 (converted); procedure, shortened: as §3
[24] = Volume of distribution at steady state in Sprague-Dawley rat at 1 mg/kg, iv; assay type: ADME, organism-based; design: dose 1 mg/kg, route intravenous; settings: in vivo, read-out: Vdss; procedure, shortened: as §3
[25] = Clearance in Sprague-Dawley rat at 1 mg/kg, iv; assay type: ADME, organism-based; design: dose 1 mg/kg, route intravenous; settings: in vivo; procedure, shortened: as §3
[26] = Mean residence time in Sprague-Dawley rat at 10 mg/kg, po; assay type: ADME, organism-based; design: dose 10 mg/kg, route oral; settings: in vivo; procedure, shortened: as §3
[27] = test system: Mycobacterium tuberculosis; assay: Antimycobacterial activity against Mycobacterium tuberculosis H37Rv infected in mouse chronic TB model assessed as survival rate at 173 umol/kg administered via esophageal cannula 6 times a week for 4 weeks relative to untreated control; assay type: functional
Procedure, shortened: (§4)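 Male Balb/C mice (8–10 weeks, 18–20 g), ten per group, were infected intravenously with 5 × 10^6 CFU H37Rv in 0.2 mL. Dosing by gavage began on day 1, six times weekly for 4 weeks, with the last dose on day 28. Survival was followed to day 30. Survivors were sacrificed on day 30, and lung and spleen homogenates were plated on 7H10/OADC at 37 °C for 4–6 weeks. Results were compared with an untreated infected group.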

[28] = test system: Mycobacterium tuberculosis; assay: Antimycobacterial activity against Mycobacterium tuberculosis H37Rv infected in mouse chronic TB model assessed as survival rate at 87 umol/kg administered via esophageal cannula 6 times a week for 4 weeks relative to untreated control; assay type: functional; procedure, shortened: as §4
[29] = test system: Mycobacterium tuberculosis; assay: Antimycobacterial activity against Mycobacterium tuberculosis H37Rv infected in mouse chronic TB model assessed as log reduction in lungs at 173 umol/kg administered via esophageal cannula 6 times a week for 4 weeks relative to untreated control; assay type: functional
[30] = test system: Mycobacterium tuberculosis; assay: Antimycobacterial activity against Mycobacterium tuberculosis H37Rv infected in mouse chronic TB model assessed as log reduction in lungs at 87 umol/kg administered via esophageal cannula 6 times a week for 4 weeks relative to untreated control; assay type: functional
[31] = test system: Mycobacterium tuberculosis; assay: Antimycobacterial activity against Mycobacterium tuberculosis H37Rv infected in mouse chronic TB model assessed as log reduction in spleen at 173 umol/kg administered via esophageal cannula 6 times a week for 4 weeks relative to untreated control; assay type: functional
[32] = test system: Mycobacterium tuberculosis; assay: Antimycobacterial activity against Mycobacterium tuberculosis H37Rv infected in mouse chronic TB model assessed as log reduction in spleen at 87 umol/kg administered via esophageal cannula 6 times a week for 4 weeks relative to untreated control; assay type: functional

CCN(CC)Cc1cc(N(c2cc(C)nc3cc(Cl)ccc23)S(=O)(=O)c2cccc(Cl)c2Cl)ccc1O
IC50 [1]: 510 nM
MIC100 [2]: 3.12 µg/mL (≈ 5.39 µM)
CC50 at 72 h [3]: > 300 µg/mL
selectivity ratio [4]: > 96
inhibition [5]: 31%
inhibition [6]: 60%
IC50 [7]: > 100000 nM
Ratio IC50 [8]: > 155
MIC100 [9]: 3.12 µg/mL (≈ 5.39 µM)
log10CFU/ml [10]: 2.34
log10CFU/ml [11]: 1.14
Activity (Escherichia coli): inactive
Activity (Staphylococcus aureus): inactive
Activity (Klebsiella pneumoniae): inactive
Activity (Pseudomonas aeruginosa): inactive
Activity (Candida albicans): inactive
Activity (Cryptococcus neoformans): inactive
Activity (Sporothrix schenckii): inactive
Activity [12]: inactive
Activity (Aspergillus fumigatus): inactive
Activity (Candida parapsilosis): inactive
Cmax [13]: 616 ng/mL
Tmax [14]: 0.5 h
AUC (Rattus norvegicus [15]): 2813 ng·h/mL
half-life [16]: 4.2 h
Vdss (Rattus norvegicus [17]): 0.41 L/kg
CL (Rattus norvegicus [18]): 1 mL/min/kg
bioavailability [19]: 1.72%
Cmax [20]: 2420 ng/mL
Tmax [21]: 5 min
AUC [22]: 16400 ng·h/mL
half-life [23]: 8.84 h
Vd [24]: 0.84 L/kg
clearance [25]: 1.17 mL/min/kg
MRT [26]: 6.69 h
Survival [27]: 60%
Survival [28]: 40%
log10cfu [29]: 2.12
log10cfu [30]: 1
log10cfu [31]: 2.12
log10cfu [32]: 1

Reference: ChEMBL document CHEMBL3399929 (Bioorg Med Chem, 2015)
